Data reported in ChEMBL document CHEMBL1146946, “Synthesis of novel benzofuran isoxazolines as protein tyrosine phosphatase 1B inhibitors” (Bioorg Med Chem Lett, 2006).

Columns and labels:
[1] = target: T1, Tyrosine-protein phosphatase non-receptor type 1 (Homo sapiens) (UniProt P18031); assay: Inhibition of PTP1B at 100 uM
T1 sequence (whole entry): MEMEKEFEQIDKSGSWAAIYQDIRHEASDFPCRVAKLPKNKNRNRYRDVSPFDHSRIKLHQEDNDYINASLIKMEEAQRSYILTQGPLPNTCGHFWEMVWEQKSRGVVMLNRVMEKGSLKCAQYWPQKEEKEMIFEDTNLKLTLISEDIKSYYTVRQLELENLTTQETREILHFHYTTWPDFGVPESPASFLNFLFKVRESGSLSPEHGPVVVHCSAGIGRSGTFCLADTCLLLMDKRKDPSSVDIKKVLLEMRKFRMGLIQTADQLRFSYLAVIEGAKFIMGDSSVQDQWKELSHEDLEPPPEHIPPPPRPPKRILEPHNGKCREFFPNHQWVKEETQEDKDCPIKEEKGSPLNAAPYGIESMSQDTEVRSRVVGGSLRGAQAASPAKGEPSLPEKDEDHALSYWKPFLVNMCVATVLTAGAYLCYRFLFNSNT
Method in brief: (§1)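 Test compound preincubated 10 min with enzyme in the reaction system before residual phosphatase activity was read. Substrate was 10 mM p-nitrophenylphosphate in 50 mM HEPES pH 7.0 with 1 mM each of EDTA and DTT. The reaction was stopped with 0.1 N NaOH and absorbance read at 410 nm. No-enzyme blanks run in parallel corrected for non-enzymic hydrolysis.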

[2] = target: T2, Tyrosine-protein phosphatase non-receptor type 1 (Homo sapiens, UniProt P18031); assay: Inhibition of PTP1B; method in brief: as §1
T2 sequence (P18031 whole entry): T1 sequence (whole entry)

Rattus norvegicus = assay: Antihyperglycemic activity in Streptozotocin-induced diabetic rat at 100 mg/kg; type: functional

Row | Compound | inhibition [1] [%] | IC50 [2] [µM] | Ki [2] [µM] | inhibition in vivo at 100 mg/kg (Rattus norvegicus) [%]
1 | COc1c(C2=NOC(c3ccccn3)C2)cc(OC)c2occc12 (stereo unspecified) | 18.4 | – | – | –
2 | COc1c(C2=NOC(n3ccnc3)C2)ccc2occc12 (stereo unspecified) | 14.9 | – | – | –
3 | COc1c(C2=NOC(c3ccncc3)C2)ccc2occc12 (stereo unspecified) | 14.7 | – | – | –
4 | COc1ccc(C2CC(c3cc(OC)c4occc4c3OC)=NO2)cc1 (stereo unspecified) | 79.6 | 81 | 32 | –
5 | COC(=O)C1C(c2ccc3occc3c2OC)=NOC1c1ccccc1 (stereo unspecified) | 18.5 | 199 | 72.5 | –
6 | COc1c(C2=NOC(c3ccccc3)C2)ccc2occc12 (stereo unspecified) | 22.5 | 227 | 45 | –
7 | COc1c(-c2ccccc2)oc2c(ccc3occc32)c1=O [KARANJIN] | 15.8 | – | – | 35
8 | COc1ccc(C2CC(c3ccc4occc4c3OC)=NO2)cc1 (stereo unspecified) | 49.1 | 150 | 27.5 | –
9 | COc1c(C2=NOC(c3ccccc3)C2)cc(OC)c2occc12 (stereo unspecified) | 80.4 | 76 | 30 | –
10 | COc1c(C2=NOC(c3ccccn3)C2)ccc2occc12 (stereo unspecified) | 17.4 | – | – | –
